Test results from ChEMBL document CHEMBL4038284, “Synthesis of novel quinoline-based 4,5-dihydro-1H-pyrazoles as potential anticancer, antifungal, antibacterial and antiprotozoal agents” (Eur J Med Chem, 2017).
Converted amounts (≈) assume the structure as drawn.

Legend:
Klebsiella pneumoniae [1] = experiment: Antibacterial activity against ESBL positive Klebsiella pneumoniae ATCC 700603 after 24 hrs by resazurin dye based microdilution assay; type: functional; details: Klebsiella pneumoniae, 700603, 24 h
Method in brief: (§1)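 MIC taken as the lowest concentration giving visible inhibition and/or by resazurin (1 mg/mL). Gentamicin was the control. Run in duplicate, repeated at least three times.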

Klebsiella pneumoniae [2] = experiment: Antibacterial activity against carbapenemase positive Klebsiella pneumoniae BAA 1705 after 24 hrs by resazurin dye based microdilution assay; type: functional; details: BAA 1705, 24 h; method in brief: as §1
Leishmania panamensis = experiment: Antileshmanial activity against EpiR/GFP fused Leishmania panamensis MHOM/CO/87/UA140 intracellular amastigotes infected in human […] cells after 72 hrs by flow cytometric method; type: functional, cell-based; details: MHOM/CO/87/UA140, 72 h
Method in brief: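 PMA-treated U-937 cells (3 × 10^5 cells/mL) infected with stationary-phase GFP L. panamensis promastigotes (15:1), 3 h at 34 °C, then washed. After 24 h, compounds added at 50, 12.5, 3.125 and 0.78 µg/mL for 72 h at 37 °C. EC50 by Probit; triplicate, two experiments.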

Candida albicans [3] = experiment: Antifungal activity against Candida albicans ATCC 10231 incubated for 48 hrs under dark condition by broth microdilution method; type: functional; details: ATCC 10231, 48 h
Method in brief: (§2)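 CLSI M27-A3 broth microdilution in RPMI-1640, DMSO ≤1%, compounds at 250-0.98 µg/mL final. Inoculum 1-5 × 10^3 CFU/mL. Incubated 48 h at 30 °C in a moist dark chamber, read at OD405. MIC80 and MIC50 taken from % inhibition dose-response curves (mean ± SEM, triplicate). Amphotericin B was the positive control.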

Cryptococcus neoformans [4] = experiment: Antifungal activity against Cryptococcus neoformans ATCC 32264 incubated for 48 hrs under dark condition by broth microdilution method; type: functional; details: ATCC 32264, 48 h; method in brief: as §2
Candida albicans [5] = experiment: Growth inhibition of Candida albicans ATCC 10231 at 250 ug/ml incubated for 48 hrs under dark condition by broth microdilution method relative to control; type: functional; details: ATCC 10231, 48 h, read-out: GI
Method in brief: (§3)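 CLSI M27-A3 broth microdilution in RPMI-1640, DMSO ≤1%. Inoculum 1-5 × 10^3 CFU/mL. Incubated 48 h at 30 °C, dark. % inhibition = 100 − (OD405 test − sterility control)/(OD405 growth control − sterility control), with growth and sterility control wells. Triplicate.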

Candida albicans [6] = experiment: Growth inhibition of Candida albicans ATCC 10231 at 125 ug/ml incubated for 48 hrs under dark condition by broth microdilution method relative to control; type: functional; details: ATCC 10231, 48 h, read-out: GI; method in brief: as §3
Candida albicans [7] = experiment: Growth inhibition of Candida albicans ATCC 10231 at 62.5 ug/ml incubated for 48 hrs under dark condition by broth microdilution method relative to control; type: functional; details: ATCC 10231, 48 h, read-out: GI; method in brief: as §3
Candida albicans [8] = experiment: Growth inhibition of Candida albicans ATCC 10231 at 31.25 ug/ml incubated for 48 hrs under dark condition by broth microdilution method relative to control; type: functional; details: ATCC 10231, 48 h, read-out: GI; method in brief: as §3
Candida albicans [9] = experiment: Growth inhibition of Candida albicans ATCC 10231 at 15.62 ug/ml incubated for 48 hrs under dark condition by broth microdilution method relative to control; type: functional; details: ATCC 10231, 48 h, read-out: GI; method in brief: as §3
Candida albicans [10] = experiment: Growth inhibition of Candida albicans ATCC 10231 at 7.8 ug/ml incubated for 48 hrs under dark condition by broth microdilution method relative to control; type: functional; details: ATCC 10231, 48 h, read-out: GI; method in brief: as §3
Candida albicans [11] = experiment: Growth inhibition of Candida albicans ATCC 10231 at 3.4 ug/ml incubated for 48 hrs under dark condition by broth microdilution method relative to control; type: functional; details: ATCC 10231, 48 h, read-out: GI
Cryptococcus neoformans [12] = experiment: Growth inhibition of Cryptococcus neoformans ATCC 32264 at 250 ug/ml incubated for 48 hrs under dark condition by broth microdilution method relative to control; type: functional; details: ATCC 32264, 48 h, read-out: GI; method in brief: as §3
Cryptococcus neoformans [13] = experiment: Growth inhibition of Cryptococcus neoformans ATCC 32264 at 125 ug/ml incubated for 48 hrs under dark condition by broth microdilution method relative to control; type: functional; details: ATCC 32264, 48 h, read-out: GI; method in brief: as §3
Cryptococcus neoformans [14] = experiment: Growth inhibition of Cryptococcus neoformans ATCC 32264 at 62.5 ug/ml incubated for 48 hrs under dark condition by broth microdilution method relative to control; type: functional; details: ATCC 32264, 48 h, read-out: GI; method in brief: as §3
Cryptococcus neoformans [15] = experiment: Growth inhibition of Cryptococcus neoformans ATCC 32264 at 31.25 ug/ml incubated for 48 hrs under dark condition by broth microdilution method relative to control; type: functional; details: ATCC 32264, 48 h, read-out: GI; method in brief: as §3
Cryptococcus neoformans [16] = experiment: Growth inhibition of Cryptococcus neoformans ATCC 32264 at 15.62 ug/ml incubated for 48 hrs under dark condition by broth microdilution method relative to control; type: functional; details: ATCC 32264, 48 h, read-out: GI; method in brief: as §3
Cryptococcus neoformans [17] = experiment: Growth inhibition of Cryptococcus neoformans ATCC 32264 at 7.8 ug/ml incubated for 48 hrs under dark condition by broth microdilution method relative to control; type: functional; details: ATCC 32264, 48 h, read-out: GI; method in brief: as §3
Cryptococcus neoformans [18] = experiment: Growth inhibition of Cryptococcus neoformans ATCC 32264 at 3.4 ug/ml incubated for 48 hrs under dark condition by broth microdilution method relative to control; type: functional; details: ATCC 32264, 48 h, read-out: GI
Staphylococcus aureus [19] = experiment: Antibacterial activity against methicillin-sensitive Staphylococcus aureus ATCC 25923 after 24 hrs by resazurin dye based microdilution assay; type: functional; details: ATCC 25923, 24 h; method in brief: as §1
Staphylococcus aureus [20] = experiment: Antibacterial activity against methicillin-resistant Staphylococcus aureus ATCC 43300 after 24 hrs by resazurin dye based microdilution assay; type: functional; details: ATCC 43300, 24 h
Method in brief: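 Broth microdilution in Mueller Hinton broth, inoculum 5 × 10^5 – 8 × 10^5. Compound stocks diluted in MHB with 5% DMSO and 0.1% Tween 80. Incubation 24 h at 35-37 °C. MIC is the lowest concentration with visible growth inhibition and/or by resazurin (1 mg/mL) read-out. Gentamicin as control. Run in duplicate, replicated at least three times.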

Staphylococcus aureus [21] = experiment: Antibacterial activity against vancomycin-intermediate Staphylococcus aureus after 24 hrs by resazurin dye based microdilution assay; type: functional; method in brief: as §1
Escherichia coli = experiment: Antibacterial activity against Escherichia coli ATCC 25922 after 24 hrs by resazurin dye based microdilution assay; type: functional; details: ATCC 25922, 24 h; method in brief: as §1
Pseudomonas aeruginosa = experiment: Antibacterial activity against Pseudomonas aeruginosa ATCC 27853 after 24 hrs by resazurin dye based microdilution assay; type: functional; details: ATCC 27853, 24 h; method in brief: as §1
Neisseria gonorrhoeae = experiment: Antibacterial activity against beta lactamase positive Neisseria gonorrhoeae ATCC 31426 by oxidase test; type: functional
Method in brief: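 Agar dilution MIC on GC agar with 1% isovitalex containing increasing compound concentrations. Plates inoculated with about 1×10^4 CFU (5 µL). MIC is the lowest concentration that inhibited growth, with growth confirmed by oxidase test. Run in duplicate, repeated at least three times.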

Plasmodium falciparum = experiment: Antiplasmodial activity against chloroquine-sensitive Plasmodium falciparum 3D7 assessed as reduction in parasitic LDH activity after 48 hrs by Malstat reagent based […] method; type: functional; details: 3D7, 48 h
Method in brief: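 Unsynchronized P. falciparum 3D7 at 0.5% parasitemia and 1% hematocrit in RPMI with 3% Albumax II. Exposed to 100, 25, 6.25 and 1.56 µg/mL for 48 h at 37 °C under 90% N2/5% CO2/5% O2. After three freeze-thaw cycles, LDH measured with Malstat and NBT/PES, 1 h in the dark, read at 650 nm. IC50 by Probit; triplicate, ≥2 experiments.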

U-937 = experiment: Cytotoxicity against human U937 cells after 72 hrs by MTT assay; type: cell-based; details: u-937, 72 h
Method in brief: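 Exponentially growing U-937 at 1 × 10^5 cells/mL in RPMI-1640 with 10% FBS were exposed to 200, 50, 12.5 and 3.125 µg/mL for 72 h at 37 °C, 5% CO2. MTT for 3 h, stopped with isopropanol/SDS, formazan read at 570 nm, blank-corrected. LC50 by Probit from % viability against untreated cells. Triplicate, at least two independent experiments.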

Trypanosoma cruzi = experiment: Antitrypanosomal activity against Trypanosoma cruzi Tulahuen intracellular amastigote harboring LacZ infected in human U937 cells after 72 hrs by CPRG/Nonidet reagent based spectrophotometric method; type: functional, cell-based; details: U-937, 72 h
Method in brief: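 U-937 cells at 2.5 × 10^5 cells/mL in RPMI-1640 with 10% serum and 0.1 µg/mL PMA were infected with β-galactosidase-transfected Tulahuen epimastigotes at 5 parasites per cell. Infected cells were exposed to 50, 12.5, 3.125 and 0.78 µg/mL for 72 h. CPRG (100 uM) and 0.1% Nonidet P-40 were added for 3 h, read at 570 nm. EC50 by Probit. Triplicate, at least two experiments; benznidazole as reference.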

## CC(=O)N1N=C(c2ccc(C)cc2)CC1c1cccc(Nc2ccnc3cc(Cl)ccc23)c1 (stereo not given)
Klebsiella pneumoniae [1]
  MIC: > 1000 mg/L
Klebsiella pneumoniae [2]
  MIC: > 1000 mg/L
Leishmania panamensis
  EC50: 1.55 mg/L (≈ 3.41 µM)
Candida albicans [3]
  MIC50: 250 mg/L (≈ 549 µM)
  MIC80: ≥ 250 mg/L
Cryptococcus neoformans [4]
  MIC50: 125 mg/L (≈ 275 µM)
  MIC80: 250 mg/L (≈ 549 µM)
Candida albicans [5]
  inhibition of growth at 250 µg/mL: 67.8%
Candida albicans [6]
  inhibition of growth at 125 µg/mL: 46.2%
Candida albicans [7]
  inhibition of growth at 62.5 µg/mL: 35.9%
Candida albicans [8]
  inhibition of growth at 31.25 µg/mL: 32.2%
Candida albicans [9]
  inhibition of growth at 15.62 µg/mL: 31.4%
Candida albicans [10]
  inhibition of growth at 7.8 µg/mL: 20.6%
Candida albicans [11]
  inhibition of growth at 3.4 µg/mL: 15.9%
Cryptococcus neoformans [12]
  inhibition of growth at 250 µg/mL: 100%
Cryptococcus neoformans [13]
  inhibition of growth at 125 µg/mL: 54.7%
Cryptococcus neoformans [14]
  inhibition of growth at 62.5 µg/mL: 42.9%
Cryptococcus neoformans [15]
  inhibition of growth at 31.25 µg/mL: 33.7%
Cryptococcus neoformans [16]
  inhibition of growth at 15.62 µg/mL: 29.6%
Cryptococcus neoformans [17]
  inhibition of growth at 7.8 µg/mL: 29.2%
Cryptococcus neoformans [18]
  inhibition of growth at 3.4 µg/mL: 13.2%
Staphylococcus aureus [19]
  MIC: > 1000 mg/L
Staphylococcus aureus [20]
  MIC: > 1000 mg/L
Staphylococcus aureus [21]
  MIC: > 1000 mg/L
Escherichia coli
  MIC: > 1000 mg/L
Pseudomonas aeruginosa
  MIC: > 1000 mg/L
Neisseria gonorrhoeae
  MIC: > 1000 mg/L
Plasmodium falciparum
  EC50: 17.5 mg/L (≈ 38.5 µM)
U-937
  LC50: 4.4 mg/L (≈ 9.67 µM)
Trypanosoma cruzi
  EC50: 1.62 mg/L (≈ 3.56 µM)

## COc1cc(C2=NN(C=O)C(c3cccc(Nc4ccnc5cc(Cl)ccc45)c3)C2)cc(OC)c1OC (stereo not given)
Klebsiella pneumoniae [1]
  MIC: > 1000 mg/L
Klebsiella pneumoniae [2]
  MIC: > 1000 mg/L
Leishmania panamensis
  EC50: 6.79 mg/L (≈ 13.1 µM)
Candida albicans [3]
  MIC50: ≥ 250 mg/L
  MIC80: ≥ 250 mg/L
Cryptococcus neoformans [4]
  MIC50: ≥ 250 mg/L
  MIC80: ≥ 250 mg/L
Candida albicans [5]
  inhibition of growth at 250 µg/mL: 43.9%
Candida albicans [6]
  inhibition of growth at 125 µg/mL: 26.7%
Candida albicans [7]
  inhibition of growth at 62.5 µg/mL: 23.7%
Candida albicans [8]
  inhibition of growth at 31.25 µg/mL: 19.7%
Candida albicans [9]
  inhibition of growth at 15.62 µg/mL: 19.6%
Candida albicans [10]
  inhibition of growth at 7.8 µg/mL: 5.72%
Candida albicans [11]
  inhibition of growth at 3.4 µg/mL: 5.34%
Cryptococcus neoformans [12]
  inhibition of growth at 250 µg/mL: 0%
Cryptococcus neoformans [13]
  inhibition of growth at 125 µg/mL: 0%
Cryptococcus neoformans [14]
  inhibition of growth at 62.5 µg/mL: 0%
Cryptococcus neoformans [15]
  inhibition of growth at 31.25 µg/mL: 0%
Cryptococcus neoformans [16]
  inhibition of growth at 15.62 µg/mL: 0%
Cryptococcus neoformans [17]
  inhibition of growth at 7.8 µg/mL: 0%
Cryptococcus neoformans [18]
  inhibition of growth at 3.4 µg/mL: 0%
Staphylococcus aureus [19]
  MIC: > 1000 mg/L
Staphylococcus aureus [20]
  MIC: > 1000 mg/L
Staphylococcus aureus [21]
  MIC: > 1000 mg/L
Escherichia coli
  MIC: > 1000 mg/L
Pseudomonas aeruginosa
  MIC: > 1000 mg/L
Neisseria gonorrhoeae
  MIC: > 1000 mg/L
Plasmodium falciparum
  EC50: 24.3 mg/L (≈ 47 µM)
U-937
  LC50: 17.4 mg/L (≈ 33.7 µM)
Trypanosoma cruzi
  EC50: 7.22 mg/L (≈ 14 µM)
